Data taken from ChEMBL document CHEMBL1159342, “Nitric oxide inhibitory isopimarane-type diterpenes from Orthosiphon stamineus of Indonesia” (J Nat Prod, 2003).

Each compound was assayed on J774.1 (assay: Inhibition of LPS-induced NO production in mouse J774.1 cells after 24 hrs). Details: J774.1, 24 h.
Assay type: functional, cell-based
How it was run: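 Cells harvested with trypsin, seeded at 1 × 10^5 cells/well, adhered 2 h at 37 °C under 5% CO2. Medium then replaced with fresh medium containing LPS (10 µg/mL) plus test compounds at indicated concentrations, 24 h. Nitrite in supernatant measured with Griess reagent (10 min, room temperature), absorbance 550 nm. Quantified against NaNO2 standard curve in medium, medium-only blank subtracted.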

First: C[C@@H]1C[C@H]2[C@@H]3CCC4=CC(=O)C=C[C@]4(C)[C@@]3(F)[C@@H](O)C[C@]2(C)[C@@]1(O)C(=O)CO [DEXAMETHASONE]
Second: C=C[C@@]1(C)C[C@@H](O)[C@@H]2[C@@]3(C)C=C(OC(C)=O)C(=O)C(C)(C)[C@@H]3C[C@@H](OC(C)=O)[C@@]2(O)C1=O [ORTHOSIPHOL Y]
The IC50 of the first is 4.5-fold higher: 170 µM for the first, 37.9 µM for the second.

First: C=C[C@@]1(C)C[C@@H](OC(=O)c2ccccc2)[C@H]2[C@](O)(C1=O)[C@H](OC(C)=O)C[C@H]1C(C)(C)[C@H](O)[C@H](OC(C)=O)[C@H](OC(=O)c3ccccc3)[C@@]12C [ORTHOSIPHOL A]
Second: C=C[C@@]1(C)C[C@@H](OC(=O)c2ccccc2)[C@H]2[C@](O)(C1=O)[C@H](OC(C)=O)C[C@H]1C(C)(C)[C@H](OC(C)=O)[C@H](O)[C@H](OC(=O)c3ccccc3)[C@@]12C [ORTHOSIPHOL B]
The IC50 of the first is 1.8-fold lower: 11.5 µM for the first, 20.5 µM for the second. The first is the more potent here.

Going from `C=C[C@@]1(C)C[C@@H](OC(=O)c2ccccc2)[C@@H]2[C@@]3(C)C=C(OC(C)=O)C(=O)C(C)(C)[C@@H]3C[C@@H](OC(C)=O)[C@@]2(O)C1=O` [ORTHOSIPHOL D] to `C=C[C@@]1(C)C[C@@H](O)[C@H]2[C@](O)(C1=O)[C@H](OC(C)=O)C[C@H]1C(C)(C)[C@H](O)[C@H](OC(C)=O)[C@H](OC(=O)c3ccccc3)[C@@]12C` [ORTHOSIPHOL W], the IC50 rises from 14.4 µM to 57.6 µM (4-fold). The first is the more potent here.

`C=C[C@@]1(C)C[C@@H](OC(=O)c2ccccc2)[C@H]2[C@](O)(C1=O)[C@H](O)C[C@H]1C(C)(C)[C@H](OC(C)=O)[C@H](OC(C)=O)[C@H](OC(=O)c3ccccc3)[C@@]12C` [ORTHOSIPHOL F] and `C=C[C@@]1(C)C[C@@H](OC(=O)c2ccccc2)[C@H]2[C@](O)(C1=O)[C@H](O)C[C@H]1C(C)(C)[C@H](O)[C@H](OC(C)=O)[C@H](OC(=O)c3ccccc3)[C@@]12C` [ORTHOSIPHOL T] are within 1.5-fold of each other in IC50: 34.5 µM for the first, 35.9 µM for the second.

Going from `C=C[C@@]1(C)C[C@@H](O)[C@H]2[C@](O)(C1=O)[C@H](O)C[C@H]1C(C)(C)[C@H](OC(C)=O)[C@H](OC(C)=O)[C@H](OC(=O)c3ccccc3)[C@@]12C` [ORTHOSIPHOL G] to `C=C[C@@]1(C)C[C@@H](O)[C@H]2[C@](O)(C1=O)[C@H](OC(C)=O)C[C@H]1C(C)(C)[C@H](OC(C)=O)[C@H](OC(C)=O)[C@H](OC(=O)c3ccccc3)[C@@]12C` [ORTHOSIPHOL U], the IC50 falls from 145 µM to 59.7 µM (2.4-fold). The second is the more potent here.

Going from `C=C[C@@]1(C)CC(=O)[C@H]2[C@](O)(C1=O)[C@H](O)C[C@H]1C(C)(C)[C@H](OC(C)=O)[C@H](OC(C)=O)[C@H](OC(=O)c3ccccc3)[C@@]12C` [ORTHOSIPHOL I] to `C=C[C@@]1(C)CC(=O)[C@H]2[C@](O)(C1=O)[C@H](OC(C)=O)C[C@H]1C(C)(C)[C@H](OC(C)=O)[C@H](OC(C)=O)[C@H](OC(=O)c3ccccc3)[C@@]12C` [ORTHOSIPHOL J], the IC50 falls from 102 µM to 66.3 µM (1.5-fold). The second is the more potent here.

Going from `C=C[C@@]1(C)C[C@@H](O)[C@H]2[C@](O)(C1=O)[C@H](OC(C)=O)C[C@H]1C(C)(C)[C@H](OC(=O)c3ccccc3)[C@H](OC(C)=O)[C@H](OC(=O)c3ccccc3)[C@@]12C` [ORTHOSIPHOL O] to `C=C[C@@]1(C)C[C@@H](O)[C@H]2[C@](O)(C1=O)[C@H](O)C[C@H]1C(C)(C)[C@H](OC(=O)c3ccccc3)[C@H](OC(C)=O)[C@H](OC(=O)c3ccccc3)[C@@]12C` [ORTHOSIPHOL X], the IC50 falls from 27.7 µM to 6.4 µM (4.3-fold). The second is the more potent here.

`C=C[C@]1(C)C(=O)[C@]2(O)[C@H](OC(C)=O)C[C@H]3C(C)(C)[C@H](OC(C)=O)[C@H](O)[C@H](OC(=O)c4ccccc4)[C@]3(C)[C@H]2[C@H](OC(=O)c2ccccc2)[C@H]1O` [ORTHOSIPHOL R] and `C=C[C@@]1(C)CC(=O)[C@H]2[C@](O)(C1=O)[C@H](OC(C)=O)C[C@H]1C(C)(C)[C@H](OC(=O)c3ccccc3)[C@H](OC(C)=O)[C@H](OC(=O)c3ccccc3)[C@@]12C` [ORTHOSIPHONONE A] are within 1.5-fold of each other in IC50: 35.7 µM for the first, 32.1 µM for the second.

Compared with `C=C[C@@]1(C)C[C@@H](O)[C@H]2[C@](O)(C1=O)[C@H](OC(C)=O)C[C@H]1C(C)(C)[C@H](OC(C)=O)[C@H](O)[C@H](OC(=O)c3ccccc3)[C@@]12C` [ORTHOSIPHOL V], `C=C[C@@]1(C)C[C@@H](OC(=O)c2ccccc2)[C@@H]2[C@@](C)(CC(=O)O)[C@H](C(C)(C)C(=O)OC)C[C@@H](OC(C)=O)[C@@]2(O)C1=O` [SECOORTHOSIPHOL B] is 2.3-fold higher in IC50: 54.5 µM for the first, 127 µM for the second.

In the case of `CNC(=N)NCCC[C@H](N)C(=O)O` [TILARGININE], the IC50 is reported as 26 µM.
